For 15 compounds, IC50 results are on record in ChEMBL document CHEMBL1138651, “Synthesis of small molecule CDC25 phosphatases inhibitors” (Bioorg Med Chem Lett, 2004).

For the first experiment, the target named is T1, M-phase inducer phosphatase 3 (Homo sapiens, UniProt P30307).
T1 sequence (P30307 whole entry): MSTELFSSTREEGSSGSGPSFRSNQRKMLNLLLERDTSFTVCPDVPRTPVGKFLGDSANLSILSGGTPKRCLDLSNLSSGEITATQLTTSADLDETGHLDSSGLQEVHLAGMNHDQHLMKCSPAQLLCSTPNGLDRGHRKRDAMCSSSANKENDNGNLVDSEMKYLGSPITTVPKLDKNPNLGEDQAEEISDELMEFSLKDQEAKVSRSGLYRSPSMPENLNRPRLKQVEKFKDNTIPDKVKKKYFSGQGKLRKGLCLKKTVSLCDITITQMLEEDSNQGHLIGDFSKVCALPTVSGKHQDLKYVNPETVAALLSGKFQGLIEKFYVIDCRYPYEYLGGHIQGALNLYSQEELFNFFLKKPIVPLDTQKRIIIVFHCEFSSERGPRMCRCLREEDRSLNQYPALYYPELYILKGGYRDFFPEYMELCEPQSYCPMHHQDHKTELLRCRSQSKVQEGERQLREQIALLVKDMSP
Put plainly: Inhibitory concentration for human cell division cycle 25 degree C phosphatase; […].
`CN(CCc1ccc([N+](=O)[O-])cc1)Cc1ccc(N(C)C)cc1` came in with an IC50 above 80 µM. The same measure, in the same setting: the same measure for `COc1cccc(CN(C)CCc2ccc([N+](=O)[O-])cc2)c1OC`: above 80 µM. The same measure, in the same setting: the same measure for `CN(CCc1ccc([N+](=O)[O-])cc1)Cc1ccccc1O`: above 80 µM; for `COc1cccc(CN(C)CCc2ccc([N+](=O)[O-])cc2)c1O`: above 80 µM; for `CN(CCc1ccc([N+](=O)[O-])cc1)Cc1ccccc1`: above 80 µM. For `CN(CCc1ccc([N+](=O)[O-])cc1)Cc1cccc(N(C)C)c1`, the IC50 is above 80 µM. Compound `COc1cc(N(C)C)ccc1CN(C)CCc1ccc([N+](=O)[O-])cc1` came in with an IC50 above 80 µM.

The compound `COc1cccc(CN(C)CCc2ccc([N+](=O)[O-])cc2)c1` returned an IC50 above 80 µM. In turn, `COc1ccc(OC)c(CN(C)CCc2ccc([N+](=O)[O-])cc2)c1` came in with an IC50 above 80 µM.

In the case of `CN(CCc1ccc([N+](=O)[O-])cc1)Cc1cc([N+](=O)[O-])ccc1O`, the IC50 was above 80 µM.

A further experiment concerns the target T1, M-phase inducer phosphatase 3. In words: Inhibitory concentration for human cell division cycle 25 degree C phosphatase. A digest of the protocol: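 Recombinant human CDC25C expressed as an MBP fusion, assayed with 3-O-methylfluorescein phosphate (OMFP) as substrate. Dose-response used to derive IC50, with menadione as positive control. Values are the mean ± SEM of at least two independent experiments. Compounds with IC50 > 80 µM were scored not active.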
The compound `CN(C)c1ccc(O)c(CNCCc2ccc([N+](=O)[O-])cc2)c1` yielded an IC50 of 3.9 µM. Same read-out and setting: in the case of `COc1cc(N(C)C)cc(CNCCc2ccc([N+](=O)[O-])cc2)c1O` it was 4 µM; in that of `CN(CCc1ccc([N+](=O)[O-])cc1)Cc1cc(N(C)C)ccc1O`, 5.6 µM. The same measure, in the same setting: in the case of `COc1cc(CN(C)CCc2ccc([N+](=O)[O-])cc2)cc(N(C)C)c1O` it was 20.7 µM; in that of `CC1=CC(=O)c2ccccc2C1=O` [MENADIONE], 18.8 µM.
